Measurements: paper PMC11022931 (Blood, 2022)

Legend:
human platelets [1] = experiment: Multiple electrode aggregometry; assay type: cell-based; conditions: MEA, human blood; for effect on platelet aggregation induced by human plaque homogenate: plaque 833 µg/mL, AMD3465 100 nM, i[VREY]4 5 µM
[2] = i[VREY]4 pharmacokinetics, plasma ELISA; assay type: in vivo, C57BL/6J mice; conditions: C57BL/6J, mouse, ip, 75 ug
Procedure, shortened: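 Biotinylated test compound (75 µg) was injected i.p. into mice. Plasma levels of the biotinylated peptide were measured by ELISA at several time points after injection. Data are means ± SD.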

mouse platelets [3] = experiment: i[VREY]4-biot binding to mouse platelets, flow cytometry; assay type: cell-based
[4] = biological target: CXCL12 on human platelets (Homo sapiens, UniProt P48061); experiment: Detection of CXCL12 on human platelets with anti-CXCL12 antibodies; assay type: cell-based; conditions: human blood, CXCL12 0.1 µg/mL or collagen 1 µg/mL
CXCR4 = CXCR4 internalization on human platelets, flow cytometry; assay type: cell-based; conditions: CXCL12 0.1 µg/mL, i[VREY]4 5 µM
Procedure, shortened: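 Human blood diluted 1:1 with PBS and treated with recombinant CXCL12 (0.1 µg/mL), collagen (1 µg/mL) and test compound (5 µM). Platelet-surface CXCR4 was stained with anti-CXCR4 clone 12G5 and measured by flow cytometry. Data are means ± SD of independent experiments, analysed by one-way ANOVA with Tukey's multiple comparison test.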

human platelets [5] = experiment: i[VREY]4-biot binding and proximity ligation with CXCL12 on human platelets; assay type: cell-based; conditions: flow cytometry, resting vs collagen-activated, n = 6
15N-labeled CXCL12 = 15N-labeled CXCL12 (Homo sapiens, UniProt P48061); experiment: 15N HSQC NMR titration of CXCL12 with i[VREY]4; assay type: binding; conditions: 20 µM 15N-CXCL12, i[VREY]4 20, 40, 200 µM; 25 mM KPi pH 7.1; 25 °C
mouse platelets [6] = experiment: MEA in mouse blood activated with collagen; assay type: cell-based; conditions: 1 µg/mL collagen, 5 µM i[VREY]4, n = 6-8
Procedure, shortened: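 Blood came from mice with megakaryocyte-lineage Cxcl12 deletion (Pf4-Cre × Cxcl12 fl/fl, Apoe-/- background) or from Cxcl12 wt/wt controls. It was mixed with 1 µg/mL collagen with or without 5 µM test compound, and aggregation was measured by multiple electrode aggregometry (Multiplate), n=6-8 mice. Data are means ± SD.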

human platelets [7] = experiment: Platelet activation by PAC-1 and P-selectin staining, flow cytometry; assay type: cell-based; conditions: human blood, remibrutinib 0.1 µM 30 minutes at 37°C, CXCL12 0.1 μg/mL, CRP-XL 0.01 μg/mL, n = 6
CXCL12 = CXCL12 (Homo sapiens, UniProt P48061); conditions: read-out: KD of CXCL12 binding to CCL5; cited from earlier work

c1ccc(CNCc2ccc(CN3CCCNCCNCCCNCC3)cc2)nc1 [AMD3465, reference compound]
effect on platelet aggregation induced by human plaque homogenate (human platelets [1]): reduced

CC[C@H](C)[C@H](NC(=O)[C@H](Cc1ccc(O)cc1)NC(=O)[C@H](CCC(=O)O)NC(=O)[C@H](CCCNC(=N)N)NC(=O)[C@@H](NC(=O)[C@H](Cc1c[nH]c2ccccc12)NC(=O)[C@H](CCCCN)NC(=O)[C@H](CCCCN)NC(=O)[C@H](CCC(=O)O)NC(=O)CNC(=O)CON=C(C)CCCC(=O)NCCCC[C@@H]1NC(=O)[C@H](CCC(=O)O)NC(=O)[C@H](CCCCNC(=O)CCCC(C)=NOCC(=O)NCC(=O)N[C@@H](CCC(=O)O)C(=O)N[C@@H](CCCCN)C(=O)N[C@@H](CCCCN)C(=O)N[C@@H](Cc2c[nH]c3ccccc23)C(=O)N[C@H](C(=O)N[C@@H](CCCNC(=N)N)C(=O)N[C@@H](CCC(=O)O)C(=O)N[C@@H](Cc2ccc(O)cc2)C(=O)N[C@H](C(=O)N[C@@H](CC(N)=O)C(=O)N[C@@H](CO)C(=O)N[C@@H](CC(C)C)C(=O)N[C@@H](CCC(=O)O)C(=O)N[C@@H](CCSC)C(=O)N[C@@H](CO)C(=O)O)[C@@H](C)CC)C(C)C)NC(=O)[C@@H]2CCCN2C(=O)[C@H](CSC2CC(=O)N(CCCCCC(=O)NNC(=O)CCCC[C@@H]3SC[C@@H]4NC(=O)N[C@@H]43)C2=O)NC(=O)[C@H](CCCCNC(=O)CCCC(C)=NOCC(=O)NCC(=O)N[C@@H](CCC(=O)O)C(=O)N[C@@H](CCCCN)C(=O)N[C@@H](CCCCN)C(=O)N[C@@H](Cc2c[nH]c3ccccc23)C(=O)N[C@H](C(=O)N[C@@H](CCCNC(=N)N)C(=O)N[C@@H](CCC(=O)O)C(=O)N[C@@H](Cc2ccc(O)cc2)C(=O)N[C@H](C(=O)N[C@@H](CC(N)=O)C(=O)N[C@@H](CO)C(=O)N[C@@H](CC(C)C)C(=O)N[C@@H](CCC(=O)O)C(=O)N[C@@H](CCSC)C(=O)N[C@@H](CO)C(=O)O)[C@@H](C)CC)C(C)C)NC(=O)[C@H](CCCCN)NC(=O)[C@H](CCCCNC(=O)CCCC(C)=NOCC(=O)NCC(=O)N[C@@H](CCC(=O)O)C(=O)N[C@@H](CCCCN)C(=O)N[C@@H](CCCCN)C(=O)N[C@@H](Cc2c[nH]c3ccccc23)C(=O)N[C@H](C(=O)N[C@@H](CCCNC(=N)N)C(=O)N[C@@H](CCC(=O)O)C(=O)N[C@@H](Cc2ccc(O)cc2)C(=O)N[C@H](C(=O)N[C@@H](CC(N)=O)C(=O)N[C@@H](CO)C(=O)N[C@@H](CC(C)C)C(=O)N[C@@H](CCC(=O)O)C(=O)N[C@@H](CCSC)C(=O)N[C@@H](CO)C(=O)O)[C@@H](C)CC)C(C)C)NC(=O)[C@@H]2CCCN2C(=O)CNC1=O)C(C)C)C(=O)N[C@@H](CC(N)=O)C(=O)N[C@@H](CO)C(=O)N[C@@H](CC(C)C)C(=O)N[C@@H](CCC(=O)O)C(=O)N[C@@H](CCSC)C(=O)N[C@@H](CO)C(=O)O (some centres unmarked) [i[VREY]4-biot]
Cmax [2]: 1970 ng/mL | binding to the surface of unactivated mouse platelets (mouse platelets [3]; resting conditions, flow cytometry): No binding was observed | binding to the surface of mouse platelets, wild type vs CXCR4 knockout (mouse platelets [3]; resting or 10 µg/mL collagen, streptavidin-FITC flow cytometry, n = 3-5): required platelet activation and CXCR4

CC[C@H](C)[C@H](NC(=O)[C@H](Cc1ccc(O)cc1)NC(=O)[C@H](CCC(=O)O)NC(=O)[C@H](CCCNC(=N)N)NC(=O)[C@@H](NC(=O)[C@H](Cc1c[nH]c2ccccc12)NC(=O)[C@H](CCCCN)NC(=O)[C@H](CCCCN)NC(=O)[C@H](CCC(=O)O)NC(=O)CNC(=O)CON=C(C)CCCC(=O)NCCCC[C@@H]1NC(=O)[C@H](CCC(=O)O)NC(=O)[C@H](CCCCNC(=O)CCCC(C)=NOCC(=O)NCC(=O)N[C@@H](CCC(=O)O)C(=O)N[C@@H](CCCCN)C(=O)N[C@@H](CCCCN)C(=O)N[C@@H](Cc2c[nH]c3ccccc23)C(=O)N[C@H](C(=O)N[C@@H](CCCNC(=N)N)C(=O)N[C@@H](CCC(=O)O)C(=O)N[C@@H](Cc2ccc(O)cc2)C(=O)N[C@H](C(=O)N[C@@H](CC(N)=O)C(=O)N[C@@H](CO)C(=O)N[C@@H](CC(C)C)C(=O)N[C@@H](CCC(=O)O)C(=O)N[C@@H](CCSC)C(=O)N[C@@H](CO)C(=O)O)[C@@H](C)CC)C(C)C)NC(=O)[C@@H]2CCCN2C(=O)[C@H](CSCC(N)=O)NC(=O)[C@H](CCCCNC(=O)CCCC(C)=NOCC(=O)NCC(=O)N[C@@H](CCC(=O)O)C(=O)N[C@@H](CCCCN)C(=O)N[C@@H](CCCCN)C(=O)N[C@@H](Cc2c[nH]c3ccccc23)C(=O)N[C@H](C(=O)N[C@@H](CCCNC(=N)N)C(=O)N[C@@H](CCC(=O)O)C(=O)N[C@@H](Cc2ccc(O)cc2)C(=O)N[C@H](C(=O)N[C@@H](CC(N)=O)C(=O)N[C@@H](CO)C(=O)N[C@@H](CC(C)C)C(=O)N[C@@H](CCC(=O)O)C(=O)N[C@@H](CCSC)C(=O)N[C@@H](CO)C(=O)O)[C@@H](C)CC)C(C)C)NC(=O)[C@H](CCCCN)NC(=O)[C@H](CCCCNC(=O)CCCC(C)=NOCC(=O)NCC(=O)N[C@@H](CCC(=O)O)C(=O)N[C@@H](CCCCN)C(=O)N[C@@H](CCCCN)C(=O)N[C@@H](Cc2c[nH]c3ccccc23)C(=O)N[C@H](C(=O)N[C@@H](CCCNC(=N)N)C(=O)N[C@@H](CCC(=O)O)C(=O)N[C@@H](Cc2ccc(O)cc2)C(=O)N[C@H](C(=O)N[C@@H](CC(N)=O)C(=O)N[C@@H](CO)C(=O)N[C@@H](CC(C)C)C(=O)N[C@@H](CCC(=O)O)C(=O)N[C@@H](CCSC)C(=O)N[C@@H](CO)C(=O)O)[C@@H](C)CC)C(C)C)NC(=O)[C@@H]2CCCN2C(=O)CNC1=O)C(C)C)C(=O)N[C@@H](CC(N)=O)C(=O)N[C@@H](CO)C(=O)N[C@@H](CC(C)C)C(=O)N[C@@H](CCC(=O)O)C(=O)N[C@@H](CCSC)C(=O)N[C@@H](CO)C(=O)O [i[VREY]4]
effect on binding of anti-CXCL12 antibody clone #79018 to platelets ([4]; n = 8): diminished | effect on binding of anti-CXCL12 antibody K15C to platelets ([4]; n = 10): did not result in reduced binding of K15C | effect on internalization of CXCR4 after CXCL12 exposure (CXCR4): could not be reversed | change of i[VREY]4 binding to human platelets on activation with collagen (human platelets [5]): increased | effect on platelet aggregation induced by human plaque homogenate (human platelets [1]): inhibited | affinity of interaction with CXCL12 by HSQC NMR titration (15N-labeled CXCL12): in the micromolar range | effect on collagen-induced platelet aggregation in blood from Cxcl12 wt/wt mice (mouse platelets [6]): diminished

C=CC(=O)N(C)CCOc1c(N)ncnc1-c1cc(F)cc(NC(=O)c2ccc(C3CC3)cc2F)c1C [remibrutinib]
effect on P-selectin expression and integrin αIIbβ3 activation by CRP-XL combined with CXCL12 (human platelets [7]): reversed

CCL5: recombinant human chemokine CCL5
Kd (CXCL12): 578 ± 61 nM

CXCL12: recombinant human chemokine CXCL12, platelet agonist
CXCL12 concentration that induced platelet aggregation (human platelets [1]; recombinant CXCL12 alone, n = 5-10): ≥ 100 ng/mL
